Laboratory results reported in ChEMBL document CHEMBL3232906, “2-Amino-3-(phenylsulfanyl)norbornane-2-carboxylate: an appealing scaffold for the design of Rac1-Tiam1 protein-protein interaction inhibitors” (J Med Chem, 2014).
Calls of active or inactive are those of the source. No cut-off for these calls is given here.

Experiments:
[1] = target: T1, Ras-related C3 botulinum toxin substrate 1/T-lymphoma invasion and metastasis-inducing protein 1 (Homo sapiens, UniProt P63000+Q13009); assay: Inhibition of Rac1-Tiam1 interaction in human smooth muscle cells assessed as reduction of PDGF-BB stimulated GTP bound Rac1 level at 10 uM preincubated for 4 hrs followed by PDGF-BB stimulation measured after 2 mins by G-LISA assay relative to control; type: cell-based
In short: (§1)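 Cultured human aortic SMCs seeded at 2 × 10^5/35 mm dish in DMEM + 10% FCS, switched after 24 h to 0.4% FCS for 48 h. Compounds (DMSO stocks) added at 10 μM final for 4 h, then PDGF-BB 20 ng/mL for 2 min. Lysates analysed by G-LISA (RBD-coated plate, antibody/HRP detection) for Rac1–GTP or RhoA–GTP. Mean ± SD of triplicates.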

[2] = target: Transforming protein RhoA (Homo sapiens) (UniProt P61586); assay: Activation of RhoA in human smooth muscle cells assessed as PDGF-BB stimulated GTP bound protein level at 10 uM preincubated for 4 hrs followed by PDGF-BB stimulation measured after 2 mins by G-LISA assay; type: cell-based; in short: as §1
[3] = species: Homo sapiens; assay: Antimigratory activity against human smooth muscle cells assessed as inhibition of PDGF-BB-induced cell motility at 10 uM measured for 16 hrs by video microscopic analysis; type: functional, cell-based
In short: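 SMCs seeded at 2 × 10^4 per well of 24-well tray in DMEM + 10% FCS, moved to 0.4% FCS for 48 h. Compound added at 10 μM final together with PDGF-BB 20 ng/mL. Time-lapse video microscopy at 37 °C for 16 h; cells manually tracked and distance covered measured for 10 cells per condition from three independent experiments, mean ± SD.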

[4] = target: T1, Ras-related C3 botulinum toxin substrate 1/T-lymphoma invasion and metastasis-inducing protein 1; assay: Inhibition of Rac1-Tiam1 interaction in human smooth muscle cells assessed as reduction of PDGF-BB stimulated GTP bound Rac1 level preincubated for 4 hrs followed by PDGF-BB stimulation measured after 2 mins by G-LISA assay; type: cell-based
In short: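 SMCs serum-starved (0.4% FCS, 48 h) after seeding at 2 × 10^5/35 mm dish, treated 4 h with compound at 1, 2.5, 5 and 10 μM final, then stimulated with PDGF-BB 20 ng/mL for 2 min. Rac1–GTP in lysates read by G-LISA (Rac1-RBD plate, primary antibody plus HRP secondary). IC50 from concentration–response; triplicates, mean ± SD.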

Sequence of Transforming protein RhoA (Homo sapiens) (P61586 whole entry): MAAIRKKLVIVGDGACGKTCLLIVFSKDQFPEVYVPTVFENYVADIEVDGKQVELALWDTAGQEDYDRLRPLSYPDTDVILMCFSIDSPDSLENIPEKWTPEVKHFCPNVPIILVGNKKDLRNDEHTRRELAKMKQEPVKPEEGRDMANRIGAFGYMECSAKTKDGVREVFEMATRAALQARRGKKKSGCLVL

SMILES	inhibition [1]	Activity [2]	inhibition [3]	IC50 [4] [nM]	inhibition [4]
CCOC(=O)[C@]1(N)[C@@H]2C[C@@H](C[C@H]2c2cccc(Nc3ccc(N)cc3)c2)[C@@H]1Sc1ccccc1 (relative stereo)	75%	Active	Active	2500	Dose-dependent effect
CCOC(=O)[C@@]1(N)[C@@H]2C[C@@H](C[C@H]2c2cccc(Nc3ccc(N)cc3)c2)[C@@H]1Sc1ccccc1 (relative stereo)	Active	Active	–	–	–
CCOC(=O)[C@@]1(N)[C@@H]2C[C@@H]([C@@H](c3cccc(Nc4ccc(N)cc4)c3)C2)[C@@H]1Sc1ccccc1 (relative stereo)	Active	Active	–	–	–
CCOC(=O)[C@]1(N)[C@@H]2C[C@@H](C[C@H]2c2cccc(Nc3ccc(N)cc3)c2)[C@H]1Sc1ccccc1 (relative stereo)	Active	Active	–	–	–
CCOC(=O)[C@]1(N)[C@@H]2C[C@@H]([C@@H](c3cccc(Nc4ccc(N)cc4)c3)C2)[C@@H]1Sc1ccccc1 (relative stereo)	Active	Active	–	–	–
CCOC(=O)[C@]1(N)[C@@H]2C[C@@H]([C@@H](c3cccc(Nc4ccc(N)cc4)c3)C2)[C@H]1Sc1ccccc1 (relative stereo)	Active	Active	–	–	–
